# Hit rate of the full screen: of about 190,000 compounds, about 1,800 (0.95%) were called active. The sample holds actives, similar compounds and a random draw of the others, so the mix is not that of the screen. A number with no mark means an inactive call.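 Rule for the calls: active = activation above the screen-wide mean of compound activation plus 3 SD (cut at about 130% in these data); inactive = the rest.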
# Experiment: IL-6 driven STAT3 reporter potentiators, primary screen, U3A cells, luciferase, luminescence, MLSCN library (AID 871);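 note: 0% = background luminescence of wells with medium and substrate only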
# Conditions: IL-6 STAT3-luciferase reporter, at 5.6 µM, stronger effect = higher value, 100% = signal with IL-6 EC80 alone
# Summary of the method: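 Test system: Human STAT1-deficient U3A cells with stable STAT3-luciferase reporter | Also added: Interleukin-6, 33 ng/mL | Timing: Compound pre-incubation 1 h before IL-6, then 6 h stimulation at 37 °C | Technique: Luciferase reporter luminescence | Read-out: Percent of IL-6-only median luminescence | Benchmarks: IL-6-only wells as 100% reference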
row,SMILES,activation (% of control)
1,Cc1nn(CC2CC2)c(=O)n1N(C)c1ncc(C(F)(F)F)cc1Cl,99.4%
2,O=C(CSc1nc2ccccc2[nH]1)N/N=C/C=C\c1ccccc1[N+](=O)[O-],96.6%
3,CC(=O)Nc1ccc(Nc2c3ccccc3nc3ccccc23)cc1,218% (active)
4,O=C(COC(=O)c1ccccc1)Nc1cccc(S(=O)(=O)N2CCOCC2)c1,101%
5,S=C(NCCc1ccccc1)N1CCn2cccc2C1c1ccncc1 (configuration not stated),103%
6,COc1ccc(CCn2c(=N)c(C(=O)NCc3ccco3)cc3c(=O)n4cccc(C)c4nc32)cc1,94.5%
7,CC(=O)c1c(C)[nH]c(C(=O)NCc2ccc(C)cc2)c1C,92.2%
8,COc1ccc(C(=O)NC(Cc2ccc(OC(=O)c3ccc(OC)cc3)cc2)C(=O)O)cc1 (configuration not stated),100%
9,CCOC(=O)C1CCN(c2ncnc3c2c(-c2ccccc2)cn3-c2ccc(C)cc2)CC1,102%
10,Cc1cccc(NC(=S)Nc2ccc(Cl)c(Cl)c2)c1,92.4%
11,COc1ccc(C)cc1NC(=O)c1ccc(-c2ccc(C(C)=O)cc2)o1,78.6%
12,COc1cc(OC)cc(C(=O)N[C@H](C(=O)OCC(=O)NC(C)c2ccccc2)C(C)C)c1 (some centres not stated),102%
13,C=CCn1c(-c2ccc3[nH]c(C)c(C)c3c2)n[nH]c1=S,80.2%
14,CC1CCc2sc(C(=O)N/N=C/C3CCCCC3)cc2C1 (configuration not stated),103%
15,CSc1ncccc1C(=O)Nc1nc2ccc(F)cc2s1,90.7%
16,CC(C)OCCCNc1ncnc2c1[nH]c1ccc(F)cc12,36.3%
17,O=C(COc1ccccc1)Nc1ccc(N2CCN(C(=O)c3cccs3)CC2)cc1,93.1%
18,O=C(O)CCCCc1nc2ccccc2s1,94.9%
19,COc1cccc(C(=O)Nc2ccc(N3CCCC3)cc2)c1,90.1%
20,CCCC(=O)N=c1sc2cccc(F)c2n1C,113%
21,O=C(C1CCN(S(=O)(=O)Cc2ccccc2)CC1)N1CCCc2ccccc21,136% (active)

row,SMILES,activation (% of control)
1,CN(C)/C(=N\OC(=O)c1ccccc1)c1nonc1N,97.7%
2,Cc1ccc(OCc2nnc(SC3CCc4ccccc4C3=O)n2C)cc1 (configuration not stated),144% (active)
3,COC(=O)c1[nH]c2ccccc2c1NS(=O)(=O)c1ccc(OC)cc1OC,149% (active)
4,CCn1c(SCC(=O)Nc2ccc(S(=O)(=O)Nc3onc(C)c3C)cc2)nnc1-c1ccccc1,98.7%
5,COCCCNc1nc2c(-c3cccc(C(F)(F)F)c3)nnn2c2ccccc12,147% (active)
6,Fc1ccc2nc(Nc3nc4c(s3)CCCC4)sc2c1,147% (active)
7,Cc1cc(O)c(NC(=O)c2ccc(C)c([N+](=O)[O-])c2)cc1C,134% (active)
8,O=C(NCC1CCCCC1)c1cc(S(=O)(=O)N2CCCCC2)ccc1N1CCOCC1,104%
9,CC(C)(C)c1ccc(NC(=O)COC(=O)CCc2nc3ccccc3c(=O)[nH]2)cc1,95.4%
10,Cc1c(CCO)c(=O)n(-c2ccccc2)n1S(=O)(=O)c1ccc(F)cc1,100%
11,CC(C)C(C)(C#N)NC(=O)CSc1nc2scc(-c3ccccc3)c2c(=O)[nH]1 (configuration not stated),108%
12,Cn1cccc1C(=O)Nc1nccs1,140% (active)
13,CC(C)OCCCNC(=S)N1CCC(C(=O)c2ccc3c(c2)OCCO3)CC1,102%
14,Cc1cccnc1NC(=O)CSc1nnc(COc2ccc(C(C)C)cc2)n1C,98.9%
15,NC1=NC(=O)C(Cc2cccc(Cl)c2Cl)S1 (configuration not stated),98.2%
16,CSc1ncnc2sc(C)c(C)c12,91.1%
17,NS(=O)(=O)c1ccc(NC(=O)COC(=O)CCc2c[nH]c3ccccc23)cc1,108%
18,COC(=O)Cc1c(O)ccn(Cc2cccc(C(F)(F)F)c2)c1=O,99.8%
19,Cn1nc(C(F)(F)F)c2cc(C(=O)N3CCOCC3)sc21,105%
20,O=C1CCCN1CCCNc1ncnc2c1[nH]c1ccccc12,151% (active)
21,COc1ccc(NC(=O)C(=O)NCC(=O)Nc2cccc(C(F)(F)F)c2)cc1,98.3%

row,SMILES,activation (% of control)
1,Cc1ccc(-n2cnc3ncnc(-c4ccccc4)c32)cc1,94.7%
2,Cc1c(Cl)c([N+](=O)[O-])nn1CCCC(=O)NC(C)c1ccccc1 (configuration not stated),101%
3,CC1CCC2(CC1)NC(=O)N(Cc1nnc(-c3cccs3)o1)C2=O (configuration not stated),96.4%
4,Cc1cc(NC(=O)CSc2nc3cc(Cl)ccc3c(=O)n2Cc2ccco2)no1,103%
5,CCOc1cc(NC(=S)NCCCN(C)C)c(OCC)cc1NC(=O)C1CC1,99.1%
6,Cc1ccc(C(=O)N2CCCC(c3ccccc3)=N2)cc1,92.1%
7,O=[N+]([O-])c1ccccc1Nc1ccc(O)cc1,104%
8,COc1ccc(-c2cc(C(=O)NCc3ccco3)no2)cc1OC,101%
9,C/C(=N\c1nc2ccccc2n1C)c1cc(Cl)ccc1O,137% (active)
10,O=C(O)/C(=C/c1cccnc1)NC(=O)c1ccccc1,107%
11,N#Cc1c(C(F)(F)F)cc(-c2ccc(Cl)cc2)nc1SCC(=O)O,142% (active)
12,COc1ccccc1N1CCN(C(=O)c2cc(-c3ccc(Cl)c(Cl)c3)on2)CC1,91.7%
13,Clc1cccc(-c2nc3nc4ccccc4nc3n2Cc2ccco2)c1,135% (active)
14,O=C(NC(Cc1c[nH]c2ccccc12)C(=O)O)/C(=C/c1ccco1)NC(=O)c1ccccc1 (configuration not stated),107%
15,O=C(c1ccncc1)N1CCN(c2ccc3ccccc3n2)CC1,90%
16,NS(=O)(=O)c1cccc(NC(=O)CN2CCCc3ccccc32)c1,106%
17,COc1cccc(NC(=O)C(C)Oc2ccccc2)c1 (configuration not stated),97.5%
18,Cn1c(=NC(=O)c2cnccn2)sc2ccccc21,83.8%
19,O=C(C1CCN(C2CCN(Cc3cccc4c3OCO4)CC2)CC1)N1CCOCC1,108%
20,Cc1ccc2nsnc2c1NC(=O)c1ccccc1[N+](=O)[O-],99.5%

# — PubChem BioAssay AID871 (The Scripps Research Institute Molecular Screening Center, 2007)
